Assay results: ChEMBL document CHEMBL1150154, “Isolation of labradorins 1 and 2 from Pseudomonas syringae pv. coronafaciens” (2002)
≈ marks a conversion by molar mass, not a printed value. Calls of active or inactive are those of the source. The calls are words filed in the database; no cut-off is given here.

How the values were obtained:
KM-20L2 = assay: Growth inhibition of human KM20L2 cells; type: functional
How it was run: (§1)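 Human cancer cell line panel: pancreas (BXPC-3), breast (MCF-7), CNS (SF-268), non-small-cell lung (NCI-H460), colon (KM20L2) and prostate (DU-145). Growth inhibition is reported as GI50 in µg/mL.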

Staphylococcus aureus = assay: Antimicrobial activity against Staphylococcus aureus up to 64 ug/mL by broth microdilution susceptibility assay; type: functional, organism-based
Neisseria gonorrhoeae = assay: Antimicrobial activity against Neisseria gonorrhoeae up to 64 ug/mL by broth microdilution susceptibility assay; type: functional, organism-based
Micrococcus luteus = assay: Antimicrobial activity against Micrococcus luteus up to 64 ug/mL by broth microdilution susceptibility assay; type: functional, organism-based
DU-145 = assay: Growth inhibition of human DU145 cells; type: functional; how it was run: as §1
BXPC-3 = assay: Growth inhibition of human BxPC3 cells; type: functional; how it was run: as §1
NCI-H460 = assay: Growth inhibition of human NCI-H460 cells; type: functional; how it was run: as §1
[1] = test system: Stenotrophomonas maltophilia; assay: Antimicrobial activity against Stenotrophomonas maltophilia up to 64 ug/mL by broth microdilution susceptibility assay; type: functional, organism-based
Enterobacter cloacae = assay: Antimicrobial activity against Enterobacter cloacae up to 64 ug/mL by broth microdilution susceptibility assay; type: functional, organism-based
MCF7 = assay: Growth inhibition of human MCF7 cells; type: functional; how it was run: as §1
Escherichia coli = assay: Antimicrobial activity against Escherichia coli up to 64 ug/mL by broth microdilution susceptibility assay; type: functional, organism-based
Streptococcus pneumoniae = assay: Antimicrobial activity against Streptococcus pneumoniae up to 64 ug/mL by broth microdilution susceptibility assay; type: functional, organism-based
Candida albicans = assay: Antimicrobial activity against Candida albicans up to 64 ug/mL by broth microdilution susceptibility assay; type: functional, organism-based
SF-268 = assay: Growth inhibition of human SF268 cells; type: functional; how it was run: as §1
Enterococcus faecalis = assay: Antimicrobial activity against Enterococcus faecalis up to 64 ug/mL by broth microdilution susceptibility assay; type: functional, organism-based
Cryptococcus neoformans = assay: Antimicrobial activity against Cryptococcus neoformans up to 64 ug/mL by broth microdilution susceptibility assay; type: functional, organism-based

SMILES	GI50 (KM-20L2) [µg/mL]	Activity (Staphylococcus aureus)	Activity (Neisseria gonorrhoeae)	Activity (Micrococcus luteus)	GI50 (DU-145) [µg/mL]	GI50 (BXPC-3) [µg/mL]	GI50 (NCI-H460) [µg/mL]	Activity [1]	Activity (Enterobacter cloacae)	GI50 (MCF7) [µg/mL]	Activity (Escherichia coli)	Activity (Streptococcus pneumoniae)	Activity (Candida albicans)	GI50 (SF-268) [µg/mL]	Activity (Enterococcus faecalis)	Activity (Cryptococcus neoformans)
CC(C)Cc1ncc(-c2c[nH]c3ccccc23)o1 [LABRADORIN 1]	3.5 (≈ 14.6 µM)	inactive	inactive	inactive	4 (≈ 16.6 µM)	6.2 (≈ 25.8 µM)	9.8 (≈ 40.8 µM)	inactive	inactive	3.9 (≈ 16.2 µM)	inactive	inactive	inactive	5.1 (≈ 21.2 µM)	inactive	inactive
CCCCCc1ncc(-c2c[nH]c3ccccc23)o1 [LABRADORIN 2]	9.7 (≈ 38.1 µM)	inactive	inactive	inactive	11.4 (≈ 44.8 µM)	9.6 (≈ 37.7 µM)	9.6 (≈ 37.7 µM)	inactive	inactive	27.4 (≈ 108 µM)	inactive	inactive	inactive	58.8 (≈ 231 µM)	inactive	inactive
